# Assays:
# NCI-H1975 [1] = experiment: Growth inhibition of human NCI-H1975 cells after 72 hrs by CellTiter-Glo assay; format: functional; settings: NCI-H1975, 72 h
# Method in brief: (§1)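 Antiproliferative GI50 against H1975 and H3122 cells; each GI50 value obtained from triplicate testing.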
# NCI-H3122 [2] = experiment: Growth inhibition of human NCI-H3122 cells after 72 hrs by CellTiter-Glo assay; format: functional; settings: NCI-H3122, 72 h; method in brief: as §1
# [3] = Antiproliferative activity against mouse BAF3 cells after 72 hrs by CellTiter-Glo assay; format: cell-based
# NCI-H3122 [4] = experiment: Antiproliferative activity against human NCI-H3122 cells harboring EML4-fused ALK varian1 after 72 hrs by CellTiter-Glo assay; format: functional; settings: NCI-H3122, 72 h; method in brief: as §1
# [5] = Antiproliferative activity against CHO cells after 72 hrs by CellTiter-Glo assay; format: cell-based, Cricetulus griseus; settings: chinese hamster
# [6] = Antiproliferative activity against CHL cells after 72 hrs by CellTiter-Glo assay; format: cell-based, Cricetulus griseus; settings: chinese hamster
# [7] = molecular target: T1, Epidermal growth factor receptor (Homo sapiens, UniProt P00533); experiment: Inhibition of TEL-fused EGFR (unknown origin) expressed in mouse BAF3 cells assessed as decrease in cell proliferation after 72 hrs by CellTiter-Glo assay; format: cell-based
# T1 sequence (P00533 whole entry, the tested form may be a part): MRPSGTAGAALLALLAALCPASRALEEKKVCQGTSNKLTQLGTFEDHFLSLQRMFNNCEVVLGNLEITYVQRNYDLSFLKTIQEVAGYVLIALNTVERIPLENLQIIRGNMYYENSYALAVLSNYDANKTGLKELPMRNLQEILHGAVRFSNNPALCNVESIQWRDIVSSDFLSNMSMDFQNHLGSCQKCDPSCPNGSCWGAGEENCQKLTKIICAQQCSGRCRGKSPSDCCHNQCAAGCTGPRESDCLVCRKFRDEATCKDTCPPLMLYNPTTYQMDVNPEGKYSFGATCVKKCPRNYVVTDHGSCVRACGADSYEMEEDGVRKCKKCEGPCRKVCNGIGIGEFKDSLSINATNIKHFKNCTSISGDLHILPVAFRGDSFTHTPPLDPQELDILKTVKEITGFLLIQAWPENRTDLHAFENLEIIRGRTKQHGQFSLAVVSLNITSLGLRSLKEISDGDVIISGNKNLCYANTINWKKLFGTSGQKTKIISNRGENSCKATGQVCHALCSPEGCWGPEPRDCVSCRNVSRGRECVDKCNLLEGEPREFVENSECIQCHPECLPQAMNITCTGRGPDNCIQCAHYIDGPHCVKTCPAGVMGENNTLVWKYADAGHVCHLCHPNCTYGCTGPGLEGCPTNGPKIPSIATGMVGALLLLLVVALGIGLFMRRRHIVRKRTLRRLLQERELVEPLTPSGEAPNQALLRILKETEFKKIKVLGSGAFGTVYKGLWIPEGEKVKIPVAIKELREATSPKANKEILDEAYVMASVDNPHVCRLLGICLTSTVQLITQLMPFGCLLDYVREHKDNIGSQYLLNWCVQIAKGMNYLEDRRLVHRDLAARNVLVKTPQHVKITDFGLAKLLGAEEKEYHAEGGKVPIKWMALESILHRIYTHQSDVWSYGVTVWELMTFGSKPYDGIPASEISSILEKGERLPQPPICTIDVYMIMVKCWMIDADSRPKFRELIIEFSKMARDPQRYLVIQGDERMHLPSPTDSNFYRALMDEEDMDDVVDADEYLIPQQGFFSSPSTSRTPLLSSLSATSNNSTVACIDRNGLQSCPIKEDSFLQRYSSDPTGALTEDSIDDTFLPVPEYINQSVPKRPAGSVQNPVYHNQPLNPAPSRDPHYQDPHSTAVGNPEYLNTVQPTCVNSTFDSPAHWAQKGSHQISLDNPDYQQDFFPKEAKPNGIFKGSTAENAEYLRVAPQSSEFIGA
# [8] = system: Epidermal growth factor receptor (Homo sapiens), P00533 [T790M]; experiment: Inhibition of TEL-fused EGFR T790M mutant (unknown origin) expressed in mouse BAF3 cells assessed as decrease in cell proliferation after 72 hrs by CellTiter-Glo assay; format: cell-based
# Epidermal growth factor receptor (Homo sapiens), P00533 [T790M], sequence (P00533 whole entry T790M, the tested form may be a part): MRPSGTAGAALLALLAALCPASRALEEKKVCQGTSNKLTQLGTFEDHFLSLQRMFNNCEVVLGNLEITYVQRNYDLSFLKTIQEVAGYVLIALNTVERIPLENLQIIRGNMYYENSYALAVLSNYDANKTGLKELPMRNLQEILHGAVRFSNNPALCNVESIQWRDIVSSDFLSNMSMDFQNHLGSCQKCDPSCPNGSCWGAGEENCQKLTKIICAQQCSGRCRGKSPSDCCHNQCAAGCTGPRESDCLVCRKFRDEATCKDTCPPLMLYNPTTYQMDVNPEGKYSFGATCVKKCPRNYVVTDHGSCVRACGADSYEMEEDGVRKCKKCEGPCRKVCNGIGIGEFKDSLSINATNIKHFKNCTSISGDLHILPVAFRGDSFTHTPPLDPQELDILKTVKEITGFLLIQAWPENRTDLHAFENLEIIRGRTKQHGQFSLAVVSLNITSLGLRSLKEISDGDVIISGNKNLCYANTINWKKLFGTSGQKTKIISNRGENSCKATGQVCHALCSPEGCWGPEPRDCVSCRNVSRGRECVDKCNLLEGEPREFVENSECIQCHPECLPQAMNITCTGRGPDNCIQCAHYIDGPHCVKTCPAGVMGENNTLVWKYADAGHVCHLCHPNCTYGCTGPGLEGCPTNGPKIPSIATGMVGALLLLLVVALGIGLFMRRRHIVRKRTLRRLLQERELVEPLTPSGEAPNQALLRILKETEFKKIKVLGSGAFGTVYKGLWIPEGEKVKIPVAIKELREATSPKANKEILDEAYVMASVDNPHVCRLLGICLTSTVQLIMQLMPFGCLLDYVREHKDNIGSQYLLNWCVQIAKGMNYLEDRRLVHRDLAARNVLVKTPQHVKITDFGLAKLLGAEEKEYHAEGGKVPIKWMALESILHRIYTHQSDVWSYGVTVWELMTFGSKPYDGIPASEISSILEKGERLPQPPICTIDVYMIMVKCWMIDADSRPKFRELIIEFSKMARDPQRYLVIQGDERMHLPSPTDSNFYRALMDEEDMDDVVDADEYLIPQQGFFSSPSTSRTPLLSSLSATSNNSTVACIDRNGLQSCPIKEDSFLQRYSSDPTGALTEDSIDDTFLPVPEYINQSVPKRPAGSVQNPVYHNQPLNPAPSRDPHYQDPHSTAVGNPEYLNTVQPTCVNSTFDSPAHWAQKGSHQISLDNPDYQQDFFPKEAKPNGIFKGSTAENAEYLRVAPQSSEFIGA
# [9] = system: Epidermal growth factor receptor (Homo sapiens), P00533 [C797S]; experiment: Inhibition of TEL-fused EGFR C797S mutant (unknown origin) expressed in mouse BAF3 cells assessed as decrease in cell proliferation after 72 hrs by CellTiter-Glo assay; format: cell-based
# Epidermal growth factor receptor (Homo sapiens), P00533 [C797S], sequence (P00533 whole entry C797S, the tested form may be a part): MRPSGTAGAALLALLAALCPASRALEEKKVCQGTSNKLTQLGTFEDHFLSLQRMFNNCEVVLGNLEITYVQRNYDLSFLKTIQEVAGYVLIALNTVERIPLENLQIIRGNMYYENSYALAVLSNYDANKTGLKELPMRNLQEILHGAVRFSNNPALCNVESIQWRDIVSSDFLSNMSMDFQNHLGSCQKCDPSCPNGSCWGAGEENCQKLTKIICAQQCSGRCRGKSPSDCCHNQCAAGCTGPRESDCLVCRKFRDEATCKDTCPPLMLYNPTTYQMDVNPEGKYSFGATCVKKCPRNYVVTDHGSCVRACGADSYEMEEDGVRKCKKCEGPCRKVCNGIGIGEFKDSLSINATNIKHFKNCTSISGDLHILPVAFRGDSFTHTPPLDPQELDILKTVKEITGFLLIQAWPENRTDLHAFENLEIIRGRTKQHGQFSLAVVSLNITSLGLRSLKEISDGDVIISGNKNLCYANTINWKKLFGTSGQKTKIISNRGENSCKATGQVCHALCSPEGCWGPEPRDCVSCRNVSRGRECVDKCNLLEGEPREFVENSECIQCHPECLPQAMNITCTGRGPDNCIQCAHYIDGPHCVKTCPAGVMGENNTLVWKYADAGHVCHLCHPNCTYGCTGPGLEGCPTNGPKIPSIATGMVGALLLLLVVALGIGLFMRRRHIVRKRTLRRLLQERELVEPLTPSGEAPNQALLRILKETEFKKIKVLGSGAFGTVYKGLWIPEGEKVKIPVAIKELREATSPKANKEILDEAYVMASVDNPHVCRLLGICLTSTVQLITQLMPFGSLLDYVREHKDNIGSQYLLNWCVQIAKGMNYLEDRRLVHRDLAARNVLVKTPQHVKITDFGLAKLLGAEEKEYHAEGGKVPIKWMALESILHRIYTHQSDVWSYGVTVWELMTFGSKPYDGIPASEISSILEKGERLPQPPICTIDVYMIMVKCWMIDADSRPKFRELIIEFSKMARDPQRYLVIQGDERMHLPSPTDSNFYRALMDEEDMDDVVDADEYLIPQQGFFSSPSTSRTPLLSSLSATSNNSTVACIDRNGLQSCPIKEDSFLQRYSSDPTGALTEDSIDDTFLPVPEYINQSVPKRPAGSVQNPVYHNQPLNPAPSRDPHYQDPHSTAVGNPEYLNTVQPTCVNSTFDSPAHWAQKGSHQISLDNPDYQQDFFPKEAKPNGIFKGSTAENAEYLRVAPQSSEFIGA
# [10] = molecular target: T1, Epidermal growth factor receptor; experiment: Inhibition of full length EGFR del19 mutant (unknown origin) expressed in mouse BAF3 cells assessed as decrease in cell proliferation after 72 hrs by CellTiter-Glo assay; format: cell-based
# [11] = system: Epidermal growth factor receptor (Homo sapiens), P00533 [L858R]; experiment: Inhibition of full length EGFR L858R mutant (unknown origin) expressed in mouse BAF3 cells assessed as decrease in cell proliferation after 72 hrs by CellTiter-Glo assay; format: cell-based
# [12] = system: Epidermal growth factor receptor (Homo sapiens), P00533 [L858R,T790M]; experiment: Inhibition of full length EGFR L858R/T790M mutant (unknown origin) expressed in mouse BAF3 cells assessed as decrease in cell proliferation after 72 hrs by CellTiter-Glo assay; format: cell-based
# Epidermal growth factor receptor (Homo sapiens), P00533 [L858R,T790M], sequence (P00533 whole entry T790M/L858R, looked up): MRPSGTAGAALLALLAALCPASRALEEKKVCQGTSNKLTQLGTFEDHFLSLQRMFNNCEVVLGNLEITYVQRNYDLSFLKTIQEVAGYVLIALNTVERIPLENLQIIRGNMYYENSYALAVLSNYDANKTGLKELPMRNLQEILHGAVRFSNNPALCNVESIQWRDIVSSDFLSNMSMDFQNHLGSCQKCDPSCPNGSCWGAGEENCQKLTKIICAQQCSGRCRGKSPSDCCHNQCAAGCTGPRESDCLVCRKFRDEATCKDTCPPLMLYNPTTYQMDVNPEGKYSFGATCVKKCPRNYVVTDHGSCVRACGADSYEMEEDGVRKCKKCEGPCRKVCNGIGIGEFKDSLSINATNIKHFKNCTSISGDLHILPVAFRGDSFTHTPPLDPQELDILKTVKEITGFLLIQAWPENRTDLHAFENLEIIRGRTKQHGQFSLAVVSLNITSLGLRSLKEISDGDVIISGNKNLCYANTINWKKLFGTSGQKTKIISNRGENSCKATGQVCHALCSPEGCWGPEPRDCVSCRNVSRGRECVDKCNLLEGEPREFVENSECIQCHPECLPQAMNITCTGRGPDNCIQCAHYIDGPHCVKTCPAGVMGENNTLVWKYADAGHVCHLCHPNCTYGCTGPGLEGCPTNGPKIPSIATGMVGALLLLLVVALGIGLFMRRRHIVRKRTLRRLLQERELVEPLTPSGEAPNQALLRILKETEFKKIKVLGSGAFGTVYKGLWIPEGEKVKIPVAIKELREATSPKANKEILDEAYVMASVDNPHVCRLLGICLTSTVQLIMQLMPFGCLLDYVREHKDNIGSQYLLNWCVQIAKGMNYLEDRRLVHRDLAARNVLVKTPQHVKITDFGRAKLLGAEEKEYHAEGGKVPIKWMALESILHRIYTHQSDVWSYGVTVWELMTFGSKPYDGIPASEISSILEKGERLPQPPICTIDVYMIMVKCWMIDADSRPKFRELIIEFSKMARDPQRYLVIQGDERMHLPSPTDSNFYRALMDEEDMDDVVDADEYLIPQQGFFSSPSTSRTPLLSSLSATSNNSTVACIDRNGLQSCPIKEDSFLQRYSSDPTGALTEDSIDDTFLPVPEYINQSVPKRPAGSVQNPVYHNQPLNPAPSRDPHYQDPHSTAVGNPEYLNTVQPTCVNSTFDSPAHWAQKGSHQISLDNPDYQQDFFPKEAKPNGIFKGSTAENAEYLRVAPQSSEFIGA
# [13] = system: Epidermal growth factor receptor (Homo sapiens), P00533 [L858R,T790M,C797S]; experiment: Inhibition of full length EGFR L858R/T790M/C797S mutant (unknown origin) expressed in mouse BAF3 cells assessed as decrease in cell proliferation after 72 hrs by CellTiter-Glo assay; format: cell-based
# NCI-H1975 [14] = experiment: Antiproliferative activity against human NCI-H1975 cells harboring EGFR L858R/T790M mutant after 72 hrs by CellTiter-Glo assay; format: functional; settings: NCI-H1975, 72 h; method in brief: as §1
# PC-9 = experiment: Antiproliferative activity against human PC9 cells harboring EGFR del19 mutant after 72 hrs by CellTiter-Glo assay; format: functional; settings: PC-9, 72 h
# HCC827 = experiment: Antiproliferative activity against human HCC827 cells harboring EGFR del19 mutant after 72 hrs by CellTiter-Glo assay; format: functional; settings: HCC827, 72 h
# NCI-H3255 = experiment: Antiproliferative activity against human H3255 cells harboring EGFR L858R mutant after 72 hrs by CellTiter-Glo assay; format: functional; settings: NCI-H3255, 72 h
# A549 = experiment: Antiproliferative activity against human A549 cells harboring wild-type EGFR after 72 hrs by CellTiter-Glo assay; format: functional; settings: A549, 72 h
# NCI-H2122 = experiment: Antiproliferative activity against human NCI-H2122 cells harboring wild-type EGFR after 72 hrs by CellTiter-Glo assay; format: functional; settings: NCI-H2122, 72 h
# NCI-H1355 = experiment: Antiproliferative activity against human NCI-H1355 cells harboring wild-type EGFR after 72 hrs by CellTiter-Glo assay; format: functional; settings: NCI-H1355, 72 h
# NCI-H2228 = experiment: Antiproliferative activity against human NCI-H2228 cells harboring EML4-fused ALK varian3 after 72 hrs by CellTiter-Glo assay; format: functional; settings: NCI-H2228, 72 h
SMILES,GI50 (NCI-H1975 [1]),GI50 (NCI-H3122 [2]),further results
C=CC(=O)Nc1cc(Nc2ncc(Cl)c(Nc3ccccc3NC(=O)C(C)(C)C)n2)c(OC)cc1N1CCN(C)CC1,950 nM,6500 nM,–
C=CC(=O)Nc1cc(Nc2ncc(Cl)c(Nc3ccccc3S(=O)(=O)C(C)C)n2)c(OC(C)C)cc1N1CCN(CC)CC1,300 nM,< 0.3 nM,–
C=CC(=O)Nc1cc(Nc2ncc(Cl)c(NC3CC3)n2)c(OC)cc1N1CCN(C)CC1,> 10000 nM,3200 nM,–
C=CC(=O)Nc1cc(Nc2ncc(Cl)c(Nc3ccccc3P(C)(C)=O)n2)c(OC)cc1N1CCN(S(C)(=O)=O)CC1,890 nM,800 nM,–
C=CC(=O)Nc1cc(Nc2ncc(Cl)c(Nc3ccccc3C(=O)NC)n2)c(OC)cc1N1CCN(C(C)C)CC1,79 nM,4.5 nM,–
C=CC(=O)Nc1cc(Nc2ncc(Cl)c(Nc3ccccc3S(=O)(=O)C(C)C)n2)c(OC)cc1N1CCOCC1,1200 nM,< 0.3 nM,–
C=CC(=O)Nc1cc(Nc2ncc(Cl)c(Nc3ccccc3S(=O)(=O)C(C)C)n2)c(OC)cc1N1CCN(C)CC1,43 nM,33 nM,–
C=CC(=O)Nc1cc(Nc2ncc(Cl)c(Nc3ccccc3C#N)n2)c(OC)cc1N1CCN(CC)CC1,440 nM,110 nM,–
C[C@@H](Oc1cc(-c2cnn(C3CCNCC3)c2)cnc1N)c1c(Cl)ccc(F)c1Cl [CRIZOTINIB],–,–,GI50 at 72 h [3]: 1100 nM; GI50 (NCI-H3122 [4]): 37 nM; GI50 at 72 h [5]: 3200 nM; GI50 at 72 h [6]: 450 nM
COc1cc(N2CCC(N3CCN(C)CC3)CC2)ccc1Nc1ncc(Cl)c(Nc2ccccc2S(=O)(=O)C(C)C)n1,–,–,GI50 [7]: 560 nM; GI50 [8]: 420 nM
C=CC(=O)Nc1cc(Nc2ncc(Cl)c(Nc3ccccc3C(=O)NC)n2)c(OC)cc1N1CCN(C)CC1,50 nM,3.5 nM,–
C=CC(=O)Nc1cc(Nc2ncc(Cl)c(Nc3ccc(F)c(Cl)c3)n2)c(OC)cc1N1CCN(C)CC1,100 nM,300 nM,–
C=CC(=O)Nc1cc(Nc2ncc(Cl)c(Nc3ccccc3S(=O)(=O)C(C)C)n2)c(OC)cc1N1CCN(C(C)C)CC1,25 nM,–,–
C=CC(=O)Nc1cc(Nc2ncc(Cl)c(Nc3ccccc3S(=O)(=O)C(C)C)n2)c(OC)cc1N1CCN(CCOC)CC1,41 nM,–,–
C=CC(=O)Nc1cc(Nc2ncc(Cl)c(Nc3ccccc3C#N)n2)c(OC)cc1N1CCC(N2CCN(C)CC2)CC1,200 nM,98 nM,–
C=CC(=O)Nc1cc(Nc2ncc(Cl)c(Nc3ccccc3S(=O)(=O)C(C)C)n2)c(OC)cc1N1CCCCC1,240 nM,29 nM,–
C=CC(=O)Nc1cc(Nc2ncc(Cl)c(Nc3ccccc3C(=O)NC)n2)c(OC)cc1N1CCN(C2CCN(C)CC2)CC1,120 nM,18 nM,–
C=CC(=O)Nc1cc(Nc2ncc(Cl)c(N(C)c3cccc(C(F)(F)F)c3)n2)c(OC)cc1N1CCN(C)CC1,1800 nM,3600 nM,–
C=CC(=O)Nc1cc(Nc2ncc(Cl)c(Nc3ccccc3S(=O)(=O)C(C)C)n2)c(OC)cc1N1CCN(S(C)(=O)=O)CC1,40 nM,–,–

SMILES,GI50 (NCI-H1975 [1]),GI50 (NCI-H3122 [2]),further results
C=CC(=O)Nc1cc(Nc2ncc(Cl)c(Nc3ccccc3P(C)(C)=O)n2)c(OC)cc1N1CCC(N(C)C)CC1,220 nM,140 nM,–
C=CC(=O)Nc1cc(Nc2ncc(Cl)c(Nc3ccccc3P(C)(C)=O)n2)c(OC)cc1N1CCN(CC)CC1,26 nM,37 nM,–
C=CC(=O)Nc1cc(Nc2ncc(Cl)c(Nc3ccccc3P(C)(C)=O)n2)c(OC)cc1N1CCC(N2CCCCC2)CC1,41 nM,78 nM,–
C=CC(=O)Nc1cc(Nc2ncc(Cl)c(Nc3ccccc3C#N)n2)c(OC)cc1N1CCN(C(C)C)CC1,430 nM,110 nM,–
C=CC(=O)Nc1cc(Nc2ncc(Cl)c(Nc3cccc(C(F)(F)F)c3)n2)c(OC)cc1N1CCN(C)CC1,260 nM,770 nM,–
C=CC(=O)Nc1cc(Nc2ncc(Cl)c(Nc3ccccc3P(C)(C)=O)n2)c(OC)cc1N1CCOCC1,780 nM,360 nM,–
C=CC(=O)Nc1cc(Nc2ncc(Cl)c(Nc3ccccc3S(=O)(=O)C(C)C)n2)c(OC)cc1N1CCC(N2CCN(C)CC2)CC1,23 nM,–,–
C=CC(=O)Nc1cc(Nc2ncc(Cl)c(NCc3cccs3)n2)c(OC)cc1N1CCN(C)CC1,220 nM,270 nM,–
C=CC(=O)Nc1cc(Nc2ncc(Cl)c(Nc3c(F)cccc3F)n2)c(OC)cc1N1CCN(C)CC1,130 nM,2900 nM,–
C=CC(=O)Nc1cc(Nc2ncc(Cl)c(Nc3ccccc3C(=O)NC)n2)c(OC)cc1N1CCN(C(C)=O)CC1,250 nM,12 nM,–
C=CC(=O)Nc1cc(Nc2nccc(Nc3ccccc3S(=O)(=O)C(C)C)n2)c(OC)cc1N1CCN(CC)CC1,190 nM,41 nM,–
C=CC(=O)Nc1cc(Nc2ncc(C)c(Nc3ccccc3S(=O)(=O)C(C)C)n2)c(OC)cc1N1CCC(N2CCN(C)CC2)CC1,27 nM,–,–
C=CC(=O)Nc1cc(Nc2ncc(Cl)c(Nc3ccccc3S(=O)(=O)N(C)C)n2)c(OC)cc1N1CCN(C)CC1,31 nM,11 nM,–
C=CC(=O)Nc1cc(Nc2ncc(Cl)c(Nc3ccccc3C#N)n2)c(OC)cc1N1CCOCC1,1200 nM,370 nM,–
C=CC(=O)Nc1cc(Nc2ncc(C)c(Nc3ccccc3S(=O)(=O)C(C)C)n2)c(OC)cc1N1CCN(CC)CC1,43 nM,2 nM,–
C=CC(=O)Nc1cc(Nc2ncc(Cl)c(Nc3ccccc3S(=O)(=O)C(C)C)n2)ccc1N1CCC(N2CCN(C)CC2)CC1,7100 nM,4900 nM,–
CCC(=O)Nc1cc(Nc2ncc(Cl)c(Nc3ccccc3S(=O)(=O)C(C)C)n2)c(OC)cc1N1CCCN(C)CC1,–,–,GI50 at 72 h [3]: 7100 nM; GI50 [7]: 1500 nM; GI50 [9]: 360 nM; GI50 [8]: 800 nM; GI50 [10]: 270 nM; GI50 [11]: 370 nM; GI50 [12]: 290 nM; GI50 [13]: 1700 nM; GI50 (NCI-H1975 [14]): 700 nM; GI50 (PC-9): 340 nM; GI50 (HCC827): 2600 nM; GI50 (NCI-H3255): 830 nM; GI50 (A549): 1200 nM; GI50 (NCI-H2122): 3300 nM; GI50 (NCI-H1355): 2200 nM; GI50 (NCI-H3122 [4]): < 0.3 nM; GI50 (NCI-H2228): 100 nM; GI50 at 72 h [5]: 3600 nM; GI50 at 72 h [6]: 1300 nM
C=CC(=O)Nc1cccc(Oc2nc(Nc3ccc(N4CCN(C)CC4)cc3OC)ncc2Cl)c1,–,–,GI50 [9]: 890 nM; GI50 [8]: 2.1 nM; GI50 (NCI-H1975 [14]): 56 nM; GI50 (PC-9): 27 nM; GI50 (HCC827): 7.4 nM; GI50 (NCI-H3255): 390 nM; GI50 (A549): > 10000 nM; GI50 (NCI-H2122): 5700 nM; GI50 (NCI-H1355): 5300 nM; GI50 at 72 h [5]: 3900 nM; GI50 at 72 h [6]: 4400 nM
C=CC(=O)Nc1cc(Nc2ncc(Cl)c(Nc3ccccc3S(=O)(=O)C(C)C)n2)c(OC)cc1N1CCN(C2CCCCC2)CC1,77 nM,–,–

# Reference: ChEMBL document CHEMBL4145441, “Discovery of N-(5-((5-chloro-4-((2-(isopropylsulfonyl)phenyl)amino)pyrimidin-2-yl)amino)-4-methoxy-2-(4-methyl-1,4-diazepan-1-yl)phenyl)acrylamide (CHMFL-ALK/EGFR-050) as a potent ALK/EGFR dual kinase inhibitor capable of overcoming a variety of ALK/EGFR associated drug resistant mutants in NSCLC” (Eur J Med Chem, 2017)
